ChEMBL document CHEMBL2062477, “Dual-Specificity Phosphatase CDC25A/B Inhibitor Identified from a Focused Library with Nonelectrophilic Core Structure” (ACS Med Chem Lett, 2012)
Active and inactive are the calls of the source. The rule behind the calls is not given here.

Target: T1, M-phase inducer phosphatase 1 (Homo sapiens, UniProt P30304)
T1 sequence (P30304 whole entry): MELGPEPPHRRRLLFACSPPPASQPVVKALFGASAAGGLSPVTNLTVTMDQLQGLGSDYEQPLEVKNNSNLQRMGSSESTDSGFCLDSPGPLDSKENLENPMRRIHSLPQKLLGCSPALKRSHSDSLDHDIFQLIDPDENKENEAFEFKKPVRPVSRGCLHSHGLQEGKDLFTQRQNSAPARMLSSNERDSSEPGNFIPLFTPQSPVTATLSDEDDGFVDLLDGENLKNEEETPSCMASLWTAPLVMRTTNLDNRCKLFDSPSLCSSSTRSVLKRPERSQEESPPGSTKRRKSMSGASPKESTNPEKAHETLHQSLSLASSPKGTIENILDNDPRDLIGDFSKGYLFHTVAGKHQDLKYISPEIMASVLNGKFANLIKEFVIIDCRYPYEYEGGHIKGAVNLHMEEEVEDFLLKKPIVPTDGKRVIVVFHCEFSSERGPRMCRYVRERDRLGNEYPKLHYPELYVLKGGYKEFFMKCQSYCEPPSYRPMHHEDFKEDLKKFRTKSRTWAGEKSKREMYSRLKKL
Test: Inhibition of CDC25A
Settings: not given

IC50	SMILES
7.35 µM	CCCCCCCCCCCCCCCC(NCc1ccc(C)cc1)=C1C(=O)OC(CO)C1=O (mixture of isomers)
8.67 µM	CCCCCCCCCCCCCCCC(NCc1ccc(N(C)C)cc1)=C1C(=O)OC(CO)C1=O (mixture of isomers)
13.5 µM	CCCCCCCCCCCCCCCC(NCc1ccccc1O)=C1C(=O)OC(CO)C1=O (mixture of isomers)

Target: T2, M-phase inducer phosphatase 2 (Homo sapiens, UniProt P30305)
T2 sequence (P30305 whole entry): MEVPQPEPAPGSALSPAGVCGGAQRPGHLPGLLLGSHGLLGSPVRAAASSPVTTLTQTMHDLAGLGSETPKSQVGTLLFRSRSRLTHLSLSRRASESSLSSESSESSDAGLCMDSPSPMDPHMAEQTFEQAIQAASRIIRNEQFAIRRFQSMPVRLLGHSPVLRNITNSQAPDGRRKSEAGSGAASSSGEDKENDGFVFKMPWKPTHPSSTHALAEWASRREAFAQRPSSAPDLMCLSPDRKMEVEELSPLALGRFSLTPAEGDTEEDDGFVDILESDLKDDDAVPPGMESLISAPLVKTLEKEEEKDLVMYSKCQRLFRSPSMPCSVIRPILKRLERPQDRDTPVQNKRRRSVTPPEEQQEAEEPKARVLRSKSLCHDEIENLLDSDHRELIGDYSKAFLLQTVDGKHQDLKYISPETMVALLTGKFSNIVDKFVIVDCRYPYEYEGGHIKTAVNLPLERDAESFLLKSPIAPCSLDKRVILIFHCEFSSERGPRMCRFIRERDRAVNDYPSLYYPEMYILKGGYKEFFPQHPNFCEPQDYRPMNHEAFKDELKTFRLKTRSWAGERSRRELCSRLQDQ
Test: Inhibition of CDC25B
Settings: not given

IC50	SMILES
3.33 µM	CCCCCCCCCCCCCCCC(NCc1ccc(C)cc1)=C1C(=O)OC(CO)C1=O (mixture of isomers)
6.23 µM	CCCCCCCCCCCCCCCC(NCc1ccc(N(C)C)cc1)=C1C(=O)OC(CO)C1=O (mixture of isomers)

Target: T3, M-phase inducer phosphatase 3 (Homo sapiens, UniProt P30307)
T3 sequence (P30307 whole entry): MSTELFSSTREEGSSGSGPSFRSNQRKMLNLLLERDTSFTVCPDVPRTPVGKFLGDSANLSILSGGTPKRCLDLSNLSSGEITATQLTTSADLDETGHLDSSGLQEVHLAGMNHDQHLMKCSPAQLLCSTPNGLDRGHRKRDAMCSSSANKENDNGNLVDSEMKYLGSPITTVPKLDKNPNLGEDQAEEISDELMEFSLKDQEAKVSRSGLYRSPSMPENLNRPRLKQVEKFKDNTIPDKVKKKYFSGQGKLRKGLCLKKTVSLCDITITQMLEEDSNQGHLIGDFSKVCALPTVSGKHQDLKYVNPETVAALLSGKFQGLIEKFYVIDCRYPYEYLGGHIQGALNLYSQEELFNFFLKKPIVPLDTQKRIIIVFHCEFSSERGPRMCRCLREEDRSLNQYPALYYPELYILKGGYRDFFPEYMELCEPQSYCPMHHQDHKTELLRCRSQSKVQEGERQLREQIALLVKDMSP
Test: Inhibition of CDC25C
Settings: not given

IC50	SMILES
56.7 µM	CCCCCCCCCCCCCCCC(NCc1ccc(C)cc1)=C1C(=O)OC(CO)C1=O (mixture of isomers)
> 100 µM	CCCCCCCCCCCCCCCC(NCc1ccc(N(C)C)cc1)=C1C(=O)OC(CO)C1=O (mixture of isomers)
> 100 µM	CCCCCCCCCCCCCCCC(NCc1ccccc1O)=C1C(=O)OC(CO)C1=O (mixture of isomers)

Target: Dual specificity protein phosphatase 3 (Homo sapiens, UniProt P51452)
Test: Inhibition of VHR
Settings: not given

Sequence of Dual specificity protein phosphatase 3 (P51452 whole entry): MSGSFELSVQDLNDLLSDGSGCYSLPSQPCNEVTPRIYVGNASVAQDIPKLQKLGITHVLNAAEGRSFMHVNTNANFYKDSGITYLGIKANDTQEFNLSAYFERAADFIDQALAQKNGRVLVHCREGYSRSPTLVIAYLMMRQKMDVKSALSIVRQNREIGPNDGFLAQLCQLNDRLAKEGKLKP

IC50	SMILES
2.68 µM	CCCCCCCCCCCCCCCC(NCc1ccc(C)cc1)=C1C(=O)OC(CO)C1=O (mixture of isomers)
12 µM	CCCCCCCCCCCCCCCC(NCc1ccc(N(C)C)cc1)=C1C(=O)OC(CO)C1=O (mixture of isomers)
24.9 µM	CCCCCCCCCCCCCCCC(NCc1ccccc1O)=C1C(=O)OC(CO)C1=O (mixture of isomers)

Target: T4, Dual specificity protein phosphatase 1 (Homo sapiens, UniProt P28562)
T4 sequence (P28562 whole entry): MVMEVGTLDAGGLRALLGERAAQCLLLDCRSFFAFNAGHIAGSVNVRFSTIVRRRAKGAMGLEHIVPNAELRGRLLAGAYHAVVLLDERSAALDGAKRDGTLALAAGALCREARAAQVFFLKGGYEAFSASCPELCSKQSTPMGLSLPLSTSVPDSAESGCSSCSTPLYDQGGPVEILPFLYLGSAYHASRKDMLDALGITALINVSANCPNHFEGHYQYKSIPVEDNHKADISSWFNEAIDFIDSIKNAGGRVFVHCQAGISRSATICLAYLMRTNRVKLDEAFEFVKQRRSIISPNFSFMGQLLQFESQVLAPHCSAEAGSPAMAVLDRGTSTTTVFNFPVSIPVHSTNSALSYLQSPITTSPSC
Test: Inhibition of MKP1
Settings: not given

IC50	SMILES
> 100 µM	CCCCCCCCCCCCCCCC(NCc1ccc(C)cc1)=C1C(=O)OC(CO)C1=O (mixture of isomers)
> 100 µM	CCCCCCCCCCCCCCCC(NCc1ccc(N(C)C)cc1)=C1C(=O)OC(CO)C1=O (mixture of isomers)
> 100 µM	CCCCCCCCCCCCCCCC(NCc1ccccc1O)=C1C(=O)OC(CO)C1=O (mixture of isomers)

Target: T5, Dual specificity protein phosphatase 6 (Homo sapiens, UniProt Q16828)
T5 sequence (Q16828 whole entry): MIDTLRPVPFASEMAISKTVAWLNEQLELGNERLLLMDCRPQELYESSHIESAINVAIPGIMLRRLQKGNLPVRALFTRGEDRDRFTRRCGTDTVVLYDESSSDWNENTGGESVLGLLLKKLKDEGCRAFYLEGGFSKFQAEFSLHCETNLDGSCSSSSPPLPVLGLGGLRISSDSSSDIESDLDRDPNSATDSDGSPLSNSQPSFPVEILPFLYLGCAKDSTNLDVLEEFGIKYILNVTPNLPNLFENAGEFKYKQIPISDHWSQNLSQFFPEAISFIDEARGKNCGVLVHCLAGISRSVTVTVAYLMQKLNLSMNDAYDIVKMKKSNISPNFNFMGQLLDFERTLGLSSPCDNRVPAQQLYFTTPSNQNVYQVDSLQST
Test: Inhibition of MKP3
Settings: not given

IC50	SMILES
> 100 µM	CCCCCCCCCCCCCCCC(NCc1ccc(C)cc1)=C1C(=O)OC(CO)C1=O (mixture of isomers)
> 100 µM	CCCCCCCCCCCCCCCC(NCc1ccc(N(C)C)cc1)=C1C(=O)OC(CO)C1=O (mixture of isomers)
> 100 µM	CCCCCCCCCCCCCCCC(NCc1ccccc1O)=C1C(=O)OC(CO)C1=O (mixture of isomers)

Target: T6, Tyrosine-protein phosphatase non-receptor type 1 (Homo sapiens, UniProt P18031)
T6 sequence (P18031 whole entry): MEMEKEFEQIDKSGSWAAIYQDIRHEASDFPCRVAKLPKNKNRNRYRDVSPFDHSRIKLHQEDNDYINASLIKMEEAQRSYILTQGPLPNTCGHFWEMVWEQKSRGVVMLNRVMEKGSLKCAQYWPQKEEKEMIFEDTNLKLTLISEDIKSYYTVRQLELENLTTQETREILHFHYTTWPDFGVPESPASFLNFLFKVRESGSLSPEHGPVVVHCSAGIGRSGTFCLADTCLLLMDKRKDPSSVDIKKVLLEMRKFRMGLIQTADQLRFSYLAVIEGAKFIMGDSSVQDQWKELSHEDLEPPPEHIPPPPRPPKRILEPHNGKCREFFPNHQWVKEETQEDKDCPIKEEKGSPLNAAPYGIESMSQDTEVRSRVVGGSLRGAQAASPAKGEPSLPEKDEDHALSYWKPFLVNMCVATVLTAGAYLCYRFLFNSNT
Test: Inhibition of PTP1B
Settings: not given

IC50	SMILES
> 100 µM	CCCCCCCCCCCCCCCC(NCc1ccc(C)cc1)=C1C(=O)OC(CO)C1=O (mixture of isomers)
> 100 µM	CCCCCCCCCCCCCCCC(NCc1ccc(N(C)C)cc1)=C1C(=O)OC(CO)C1=O (mixture of isomers)
> 100 µM	CCCCCCCCCCCCCCCC(NCc1ccccc1O)=C1C(=O)OC(CO)C1=O (mixture of isomers)

System: not listed separately
Test: Cell cycle arrest in mouse tsFT210 cells assessed as accumulation at G2/M phase by propidium iodide staining-based flow cytometric analysis
Format: functional
Settings: not given
Method in brief: (§1)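 tsFT210 cells synchronized at G2 by 17 h at 39 °C, then released for 4 h at 32 °C with compound (5–50 μM) or DMSO vehicle; 100 nM nocodazole reference. Cell-cycle phase distribution, including sub-G1, determined by flow cytometry.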

SMILES	Activity
CCCCCCCCCCCCCCCC(NCc1ccccc1O)=C1C(=O)OC(CO)C1=O (mixture of isomers)	Dose-dependent effect

System: tsFT210
Test: Inhibition of CDC25 in mouse tsFT210 cells assessed as hyperphosphorylation of CDK1 protein by Western blot analysis
Format: cell-based
Settings: not given
Method in brief: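 G2-arrested tsFT210 cells (39 °C, 17 h) released at 32 °C for 4 h with compound or vehicle; CDK1 phosphorylation status and total CDK1 assessed by Western blotting.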

SMILES	inhibition
CCCCCCCCCCCCCCCC(NCc1ccccc1O)=C1C(=O)OC(CO)C1=O (mixture of isomers)	Dose-dependent effect

System: tsFT210
Test: Induction of apoptosis in mouse tsFT210 cells assessed as increase in subG1 population at 50 uM after 17 hrs by propidium iodide staining-based flow cytometric analysis
Format: functional, cell-based
Settings: in the assay text read “after 4 hrs” for “after 17 hrs”
Method in brief: as §1

SMILES	Activity
CCCCCCCCCCCCCCCC(NCc1ccccc1O)=C1C(=O)OC(CO)C1=O (mixture of isomers)	inactive

Target: T1, M-phase inducer phosphatase 1
Test: Inhibition of CDC25A in presence of 2 mM DTT
Settings: not given
Method in brief: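 In vitro inhibition of purified CDC25A or CDC25B with DTT concentration in the assay buffer varied.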

IC50	SMILES
13.5 µM	CCCCCCCCCCCCCCCC(NCc1ccccc1O)=C1C(=O)OC(CO)C1=O (mixture of isomers)

System: HL-60
Test: cells
Settings: Homo sapiens, HL-60, 48 h

IC50	SMILES
19.1 µM	CCCCCCCCCCCCCCCC(NCc1ccc(C)cc1)=C1C(=O)OC(CO)C1=O (mixture of isomers)
10.9 µM	CCCCCCCCCCCCCCCC(NCc1ccc(N(C)C)cc1)=C1C(=O)OC(CO)C1=O (mixture of isomers)
2.44 µM	CCCCCCCCCCCCCCCC(NCc1ccccc1O)=C1C(=O)OC(CO)C1=O (mixture of isomers)

System: tsFT210
Test: Induction of ROS generation in mouse tsFT210 cells at 50 uM at 32 degC for 30 min measured by flow cytometric analysis pretreated with H2DCFDA at 39 degC
Settings: not given

SMILES	Activity
CCCCCCCCCCCCCCCC(NCc1ccccc1O)=C1C(=O)OC(CO)C1=O (mixture of isomers)	inactive
